Published values pooled from the literature.
Lines come from different studies, so protocols differ.
HTR2A: 5-hydroxytryptamine receptor 2A (HTR2A, Homo sapiens, UniProt P28223)
PFF0160c: Dihydroorotate dehydrogenase (quinone), mitochondrial (PFF0160c, Plasmodium falciparum, UniProt Q08210)

| Structure (SMILES) | target | assay | IC50 |
| --- | --- | --- | --- |
| Oc1ccc(C2=CCN(CC3CC34CC4)CC2)cc1 (stereo not shown) | HTR2A | calcium signal, antagonist | 6.23 µM |
| Cn1nc2c(=O)n(C3CC3)ccc2c1[C@](O)(c1ccc(C(F)(F)F)c(C#N)c1)C1CC1 | PFF0160c | enzyme activity, inhibitor | 0.02 µM |
| CC(C)N(CCc1c[nH]c2cccc(OC(=O)CCCC(=O)O)c12)C(C)C | HTR2A | ligand displacement, radioligand | 5.7 µM |
| CNC(=O)c1ccc(-c2cnn3ccc(C(=O)N(C)c4ccc(Cl)c(C(=O)O)c4)cc23)cc1 | Thromboxane A2 receptor (TBXA2R, Homo sapiens, UniProt P21731) | cell-free assay | > 30 µM |
| Cn1nccc1[C@]1(CNC(=O)c2ccc(F)c(F)c2-c2ccc(C(F)(F)F)cc2)NC(=O)NC1=O | Mucosa-associated lymphoid tissue lymphoma translocation protein 1 (MALT1, Homo sapiens, UniProt Q9UDY8) | enzyme activity, inhibitor | > 100 µM |
| CCn1cnc2c([C@@](O)(CC)c3ccc(C(F)(F)F)nc3)n(C)nc2c1=O | PFF0160c | enzyme activity, inhibitor | 0.056 µM |
| Cc1nc(Nc2ccc(CC(=O)O)cc2)nc(Nc2ccc(F)c(C(F)(F)F)c2)c1C | cGMP-specific 3',5'-cyclic phosphodiesterase (PDE5A, Homo sapiens, UniProt O76074) | enzyme activity, inhibitor, FP | ~1.5 µM |
| Cn1nc2c(=O)n(C3CC3)cnc2c1[C@](O)(c1ccc(C(F)(F)F)c(C#N)c1)C(F)(F)F | PFF0160c | enzyme activity, inhibitor | 0.0126 µM |
| COC(=O)c1cc(N(C)C(=O)c2ccn3ncc(-c4ccc(C(=O)O)cc4)c3c2)ccc1Cl | Serine/threonine-protein kinase WNK1 (WNK1, Homo sapiens, UniProt Q9H4A3) | enzyme activity, inhibitor | > 30 µM |
| COc1ccc(COCCN(C)C(C)Cc2ccc(O)cc2)cc1 (stereo not shown) | HTR2A | calcium signal, antagonist | 16.9 µM |
